How the values were obtained:
[1] = target: T1, Serotonin 2 (5-HT2) receptor (Rattus norvegicus, UniProt P30994+P08909+P14842); experiment: In vitro 5-hydroxytryptamine 2 receptor affinity by using [3H]-Spiperone as the radioligand in rat cortical tissue; value may range from 12 to 66
D(2) dopamine receptor [2] = target: T2, D(2) dopamine receptor (Rattus norvegicus, UniProt P61169); experiment: In vitro Dopamine receptor D2 affinity by using [3H]spiperone as the radioligand in rat limbic system at 1 uM concentration of compound; value may range from […]; type: tissue-based
Rattus norvegicus [3] = experiment: Potential antipsychotic activity was assessed by measuring the ability to block the conditioned avoidance response(CAR) in rats on oral administration.; type: functional
Rattus norvegicus [4] = experiment: Potential antipsychotic activity was assessed by measuring the ability to block the conditioned avoidance response(CAR) in rats on oral administration; type: functional
Mus musculus [5] = experiment: Ability to inhibit apomorphine (APO) induced climbing behavior in mice by intraperitoneal administration of compound.; value may range from 1 to 23; type: functional; conditions: ip
Mus musculus [6] = experiment: Ability to inhibit apomorphine (APO) induced stereotyped behavior in mice by intraperitoneal administration of compound; value may range from 22 to 31; type: functional; conditions: ip
D(2) dopamine receptor [7] = target: T2, D(2) dopamine receptor; experiment: In vitro Dopamine receptor D2 affinity by using [3H]spiperone as the radioligand in rat limbic system at 1 uM concentration of compound; value may range from 72 to 141; type: tissue-based
Rattus norvegicus [8] = experiment: Potential antipsychotic activity was assessed by measuring the ability to block the conditioned avoidance response(CAR) in rats on oral administration; indicates insignificant activity; type: functional
D(2) dopamine receptor [9] = target: T2, D(2) dopamine receptor; experiment: In vitro Dopamine receptor D2 affinity by using [3H]spiperone as the radioligand in rat limbic system at 1 uM concentration of compound; value may range from 3 to 10; type: tissue-based
Rattus norvegicus [10] = experiment: Potential antipsychotic activity was assessed by measuring the ability to block the conditioned avoidance response(CAR) in rats on oral administration; value may range from 8 to 35; type: functional
How it was run: (§1)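 Each session had 60 trials, with a control session before every drug run. Trials with no avoidance response (avoidance block) were summed over rats at each dose and expressed as a percentage of total trials. Control avoidance was set at 100%. The dose giving 50% block (AB50) was fitted by least squares.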

[11] = target: T1, Serotonin 2 (5-HT2) receptor; experiment: In vitro 5-hydroxytryptamine 2 receptor affinity by using [3H]spiperone as the radioligand in rat cortical tissue; value may range from 6 to 75
D(2) dopamine receptor [12] = target: T2, D(2) dopamine receptor; experiment: In vitro Dopamine receptor D2 affinity by using [3H]spiperone as the radioligand in rat limbic system at 1 uM concentration of compound; type: tissue-based
D(2) dopamine receptor [13] = target: T2, D(2) dopamine receptor; experiment: In vitro Dopamine receptor D2 affinity by using [3H]spiperone as the radioligand in rat limbic system at 1 uM concentration of compound; value may range from 238 to 401; type: tissue-based
D(2) dopamine receptor [14] = target: T2, D(2) dopamine receptor; experiment: In vitro Dopamine receptor D2 affinity by using [3H]-Spiperone as the radioligand in rat limbic system at 1 uM concentration of compound; value may range from 4 to 15; type: tissue-based
Rattus norvegicus [15] = experiment: Potential antipsychotic activity was assessed by measuring the ability to block the conditioned avoidance response(CAR) in rats on oral administration; value may range from 10 to 31; type: functional; how it was run: as §1
Mus musculus [16] = experiment: Ability to inhibit apomorphine (APO) induced climbing behavior in mice by intraperitoneal administration of compound; value may range from 1 to 13; type: functional; conditions: ip
How it was run: (§2)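 Male CF-1 mice (20–25 g), acclimated at least 3 days, were given compound ip in 0.25% Tween 80 at 1, 10, 30 and 60 mg/kg (six mice per dose), alongside a concurrent vehicle group. Apomorphine 1 mg/kg sc was given 30 min later. Scoring at 5 min: stereotypy (sniffing-licking-gnawing) 0/1; climbing 0–2.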

[17] = target: T1, Serotonin 2 (5-HT2) receptor; experiment: In vitro 5-hydroxytryptamine 2 receptor affinity by using [3H]spiperone as the radioligand in rat cortical tissue.; value may range from 76 to 299
Mus musculus [18] = experiment: Ability to inhibit apomorphine (APO) induced stereotyped behavior in mice by intraperitoneal administration of compound; value may range from 7 to 18; type: functional; conditions: ip; how it was run: as §2
D(2) dopamine receptor [19] = target: T2, D(2) dopamine receptor; experiment: In vitro Dopamine receptor D2 affinity by using [3H]spiperone as the radioligand in rat limbic system at 1 uM concentration of compound; value may range from 84 to 130; type: tissue-based
Rattus norvegicus [20] = experiment: Potential antipsychotic activity was assessed by measuring the ability to block the conditioned avoidance response(CAR) in rats on oral administration; value may range from 11 to 81; type: functional; how it was run: as §1
[21] = target: T1, Serotonin 2 (5-HT2) receptor; experiment: In vitro 5-hydroxytryptamine 2 receptor affinity by using [3H]spiperone as the radioligand in rat cortical tissue; value may range from 165 to 263
Rattus norvegicus [22] = experiment: Potential antipsychotic activity was assessed by measuring the ability to block the conditioned avoidance response(CAR) in rats on oral administration; value may range from 10 to 34; type: functional; how it was run: as §1
[23] = target: T1, Serotonin 2 (5-HT2) receptor; experiment: In vitro 5-hydroxytryptamine 2 receptor affinity by using [3H]spiperone as the radioligand in rat cortical tissue.; value may range from 140 to 980
D(2) dopamine receptor [24] = target: T2, D(2) dopamine receptor; experiment: In vitro Dopamine receptor D2 affinity by using [3H]spiperone as the radioligand in rat limbic system at 1 uM concentration of compound; value may range from 0.7 to 1.5; type: tissue-based
Rattus norvegicus [25] = experiment: Potential antipsychotic activity was assessed by measuring the ability to block the conditioned avoidance response(CAR) in rats on oral administration; value may range from 4 to 10; type: functional; how it was run: as §1
[26] = target: T1, Serotonin 2 (5-HT2) receptor; experiment: In vitro 5-hydroxytryptamine 2 receptor affinity by using [3H]spiperone as the radioligand in rat cortical tissue; value may range from 2.4 to 5.3
Rattus norvegicus [27] = experiment: Potential antipsychotic activity was assessed by measuring the ability to block the conditioned avoidance response(CAR) in rats on oral administration; insigniificant activity, ip in shelf jump tset; type: functional

T2 sequence (P61169 whole entry): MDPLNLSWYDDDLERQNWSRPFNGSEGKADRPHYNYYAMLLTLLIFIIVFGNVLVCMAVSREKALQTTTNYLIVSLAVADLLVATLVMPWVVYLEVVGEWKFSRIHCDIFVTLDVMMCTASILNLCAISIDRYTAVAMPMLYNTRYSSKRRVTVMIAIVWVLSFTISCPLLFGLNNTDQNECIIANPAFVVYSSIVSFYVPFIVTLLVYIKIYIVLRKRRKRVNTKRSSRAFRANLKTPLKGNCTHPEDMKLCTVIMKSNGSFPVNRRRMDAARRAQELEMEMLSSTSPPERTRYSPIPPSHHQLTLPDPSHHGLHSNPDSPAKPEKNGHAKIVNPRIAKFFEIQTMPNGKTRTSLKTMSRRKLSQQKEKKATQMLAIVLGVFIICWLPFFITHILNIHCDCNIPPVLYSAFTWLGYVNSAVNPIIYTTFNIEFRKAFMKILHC

Question: For `Cl.Clc1ccc2[nH]c3c(c2c1)CN(CCCc1cccnc1)CC3`, which Ki [1] is on record?
Answer: 28 nM

Question: And the Ki (D(2) dopamine receptor [2])?
Answer: 126 nM

Question: And the AB50 (Rattus norvegicus [3])?
Answer: >40 mg/kg

Question: How did the AB50 (Rattus norvegicus [4]) turn out when `CN1CCN(C2=Nc3cc(Cl)ccc3Nc3ccccc32)CC1` [CLOZAPINE] was run?
Answer: 11 mg/kg

Question: What about the ED50 (Mus musculus [5]) of the same molecule?
Answer: 5 mg/kg

Question: And the ED50 (Mus musculus [6])?
Answer: 26 mg/kg

Question: For `Cl.Clc1ccc2[nH]c3c(c2c1)CN(CCc1ccccn1)CC3`, which Ki (D(2) dopamine receptor [7]) is on record?
Answer: 103 nM

Question: And the AB50 (Rattus norvegicus [8])?
Answer: >40 mg/kg

Question: Which results are given for `Cl.Fc1ccc(-n2c3c(c4cc(F)ccc42)CN(CCc2cnccn2)CC3)cc1`?
Answer: Ki (D(2) dopamine receptor [9]): 5 nM; AB50 (Rattus norvegicus [10]): 16 mg/kg; Ki [11]: 23 nM

Question: With `Cl.Fc1ccc2[nH]c3c(c2c1)CN(CCc1cnccn1)CC3` as the molecule, how does the AB50 (Rattus norvegicus [3]) read?
Answer: >40 mg/kg

Question: And the Ki (D(2) dopamine receptor [12])?
Answer: 63 nM

Question: For `c1ccc2nc(CCN3CCc4[nH]c5ccccc5c4C3)ccc2c1`, which Ki (D(2) dopamine receptor [13]) is on record?
Answer: 331 nM

Question: With `Fc1ccc(-n2c3c(c4cc(F)ccc42)CN(CCCCc2ccncc2)CC3)cc1` as the molecule, how does the Ki (D(2) dopamine receptor [14]) read?
Answer: 7 nM

Question: With `Cl.Fc1ccc2[nH]c3c(c2c1)CN(CCCc1cccnc1)CC3` [GEVOTROLINE HYDROCHLORIDE] as the molecule, how does the AB50 (Rattus norvegicus [15]) read?
Answer: 14 mg/kg

Question: And the ED50 (Mus musculus [16])?
Answer: 4 mg/kg

Question: And the Ki [17]?
Answer: 136 nM

Question: What about the ED50 (Mus musculus [18]) of the same molecule?
Answer: 11 mg/kg

Question: And the Ki (D(2) dopamine receptor [19])?
Answer: 104 nM

Question: For `Cl.Fc1ccc2[nH]c3c(c2c1)CN(CCc1ccncc1)CC3` [CARVOTROLINE HYDROCHLORIDE], which AB50 (Rattus norvegicus [20]) is on record?
Answer: 23 mg/kg

Question: And the Ki [21]?
Answer: 211 nM

Question: What does the source list for `Cl.Fc1ccc2[nH]c3c(c2c1)CN(CCCCc1ccncc1)CC3`?
Answer: AB50 (Rattus norvegicus [22]): 15 mg/kg; Ki [23]: 480 nM

Question: Which results are given for `Cl.Fc1ccc(-n2c3c(c4cc(F)ccc42)CN(CCc2ccc4ccccc4n2)CC3)cc1`?
Answer: AB50 (Rattus norvegicus [3]): 40 mg/kg; Ki (D(2) dopamine receptor [24]): 1 nM

Question: For `Cl.Fc1ccc(-n2c3c(c4cc(F)ccc42)CN(CCc2ccccn2)CC3)cc1`, which AB50 (Rattus norvegicus [25]) is on record?
Answer: 6 mg/kg

Question: And the Ki [26]?
Answer: 3.6 nM

Question: `CC1CN(CCCN2CCc3[nH]c4ccc(Cl)cc4c3C2)CC(C)N1.Cl` (centres undefined) was tested. Which AB50 (Rattus norvegicus [27]) did it give?
Answer: >40 mg/kg
